Key:
[1] = Displacement of [3H]Ro151788 from bovine GABA-A receptor; design: species or system Bos taurus
Summary of the method: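 Competition binding against [3H]flumazenil (Ro 15-1788) at the benzodiazepine site, using bovine cerebral cortex membranes diluted in 50 mM Tris–citrate pH 7.4. Protein was measured by the Lowry method. Each compound was run at six or more concentrations. Ki was derived only for compounds giving more than 80% inhibition of specific binding at 10 µM.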

Bos taurus = species on record: Bos taurus; assay: Displacement of [3H]Ro151788 from bovine GABA-A receptor at 10 uM
Summary of the method: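 Bovine cerebral cortex membranes diluted in 50 mM Tris–citrate buffer pH 7.4, with protein measured by Lowry. Specific binding of [3H]flumazenil (Ro 15-1788) was read as percent inhibition with test compound at a fixed 10 µM. Compounds inhibiting by more than 80% went on to Ki determination.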

Compound: [O-][n+]1nc2c(-c3ccsc3)cnn2c2cc(-c3cccs3)ccc21
- Ki [1]: 0.37 µM
- Activity (Bos taurus): > 80%

Compound: O=C(OCc1cccs1)c1cnn2c1n[n+]([O-])c1ccc(-c3ccco3)cc12
- Ki [1]: 0.0548 µM
- Activity (Bos taurus): > 80%

Compound: [O-][n+]1nc2c(-c3ccsc3)cnn2c2cc(-c3ccc[nH]3)ccc21
- Ki [1]: 0.0194 µM
- Activity (Bos taurus): > 80%

Compound: CC(C)(C)OC(=O)n1cccc1-c1ccc2c(c1)n1ncc(C(=O)OCc3cccs3)c1n[n+]2[O-]
- Ki [1]: 0.395 µM
- Activity (Bos taurus): > 80%

Compound: [O-][n+]1nc2c(-c3ccco3)cnn2c2cc(-c3ccsc3)ccc21
- Ki [1]: 0.0269 µM
- Activity (Bos taurus): > 80%

Compound: [O-][n+]1nc2c(-c3ccc[nH]3)cnn2c2cc(-c3ccsc3)ccc21
- Ki [1]: 0.0483 µM
- Activity (Bos taurus): > 80%

Compound: [O-][n+]1nc2c(-c3ccsc3)cnn2c2cc(-c3ccccc3)ccc21
- Ki [1]: 0.642 µM
- Activity (Bos taurus): > 80%

Compound: [O-][n+]1nc2c(I)cnn2c2cc(-c3ccncc3)ccc21
- Ki [1]: 2.38 µM
- Activity (Bos taurus): > 80%

Compound: O=C(c1ccco1)c1cnn2c1n[n+]([O-])c1ccc(-c3ccc[nH]3)cc12
- Ki [1]: 0.063 µM
- Activity (Bos taurus): > 80%

Compound: [O-][n+]1nc2c(-c3ccsc3)cnn2c2cc(-c3ccco3)ccc21
- Ki [1]: 0.209 µM
- Activity (Bos taurus): > 80%

Compound: [O-][n+]1nc2c(I)cnn2c2cc(-c3ccco3)ccc21
- Ki [1]: 0.19 µM
- Activity (Bos taurus): > 80%

Compound: COc1ccc(-c2ccc3c(c2)n2ncc(I)c2n[n+]3[O-])cc1
- Ki [1]: 0.241 µM
- Activity (Bos taurus): > 80%

Compound: [O-][n+]1nc2c(I)cnn2c2cc(-c3ccc[nH]3)ccc21
- Ki [1]: 0.025 µM
- Activity (Bos taurus): > 80%

Compound: COc1ccc(-c2ccc3c(c2)n2ncc(C(=O)OCc4cccs4)c2n[n+]3[O-])cc1
- Ki [1]: 0.0294 µM
- Activity (Bos taurus): > 80%

Compound: [O-][n+]1nc2c(-c3ccsc3)cnn2c2cc(-c3ccsc3)ccc21
- Ki [1]: 0.357 µM
- Activity (Bos taurus): > 80%

Compound: COc1ccccc1-c1ccc2c(c1)n1ncc(I)c1n[n+]2[O-]
- Ki [1]: 0.305 µM
- Activity (Bos taurus): > 80%

Compound: O=C(c1ccco1)c1cnn2c1n[n+]([O-])c1ccc(-c3ccco3)cc12
- Ki [1]: 0.857 µM
- Activity (Bos taurus): > 80%

Compound: COC(=O)c1cnn2c1n[n+]([O-])c1ccc(-c3ccc[nH]3)cc12
- Ki [1]: 0.0149 µM
- Activity (Bos taurus): > 80%

Compound: COc1ccc(-c2ccc3c(c2)n2ncc(-c4ccsc4)c2n[n+]3[O-])cc1
- Ki [1]: 0.817 µM
- Activity (Bos taurus): > 80%

Compound: COc1ccc(-c2ccc3c(c2)n2ncc(C(=O)c4ccco4)c2n[n+]3[O-])cc1
- Ki [1]: 0.239 µM
- Activity (Bos taurus): > 80%

Compound: [O-][n+]1nc2c(I)cnn2c2cc(-c3ccsc3)ccc21
- Ki [1]: 0.056 µM
- Activity (Bos taurus): > 80%

Compound: [O-][n+]1nc2c(I)cnn2c2cc(-c3ccccc3O)ccc21
- Ki [1]: 2.48 µM
- Activity (Bos taurus): > 80%

Compound: [O-][n+]1nc2c(I)cnn2c2cc(-c3cccs3)ccc21
- Ki [1]: 0.202 µM
- Activity (Bos taurus): > 80%
